Only some compounds are listed: those with a hit (about 3.9% of all), similar ones and a draw of the others.
tim23-1 inh – inhibits growth of tim23-1 mutant yeast; inhibition, % at 20 µM; S. cerevisiae tim23-1 growth, BacTiter-Glo luminescence, 24 h; 1.3% of 330,000 active; AID 463212;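 active = growth inhibition of the mutant yeast at or above 50%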;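 also: temperature-sensitive mutant grown at 25 °C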
UPR XBP1 act – adaptive UPR (XBP1) activation. CHO-XBP1 luciferase reporter, IRE1-XBP1 UPR activation, luminescence; percent of tunicamycin response, DMSO as zero. activation, % at 20 µM. 0.33% of 330,000 active. AID 463104;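 active = versus positive control, 20 µM dose yields 30% or more activation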
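Material: CHO cell line with stable XBP1 luciferase reporter; schedule: 16-18 h cell attachment at 37 °C, then 6 h compound exposure; signal: glow luminescence from Steady-Glo reagent; medium: serum-containing F12 medium, 10% FBS; benchmarks: tunicamycin 10 µg/mL and vehicle-only wells; read-out: percent activation relative to tunicamycin reference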
CHOP UPR activ – apoptotic UPR (CHOP) activation | CHO-CHOP luciferase reporter, luminescence; percent of tunicamycin response over DMSO baseline | activation, % at 10 µM | 0.34% of 330,000 active;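 active = at 10 µM dose, activation of 40% or more, normalized to positive control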
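Test system: CHO-CHOP cells, stable luciferase reporter of PERK-eIF2a-CHOP signalling | Quantity: 500 CHO-CHOP cells per well | Buffer or medium: F12 plus 10% serum | Compound dosing: 10 µM single point, 0.5% DMSO | Schedule: 6 h compound treatment, 37 °C | Signal: Luciferase luminescence | Control set: Tunicamycin high control, DMSO low control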
tim10-1 inh – growth inhibitors of tim10-1 mutant yeast; inhibition, % at 20 µM; S. cerevisiae tim10-1 ts strain growth, BacTiter-Glo, 24 h; 2.2% of 330,000 active; AID 463190;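 active = inhibition of at least 40%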;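 also: mutant grown at 25 °C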
TIM10 inh – inhibits growth of TIM10 yeast strain. 1.4% of 330,000 active. inhibition, % at 10 µM. S. cerevisiae TIM10 strain growth, BacTiter-Glo luminescence, 24 h. AID 463195;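 active = inhibition of 40% or more at the single tested concentration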;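 also: wild-type TIM10 isogenic control strain grown at permissive 25 °C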
tim10-1 confirm – confirmation of tim10-1 mutant yeast growth inhibitors. shares compounds with tim10-1 inh. inhibition, % at 20 µM. S. cerevisiae tim10-1 ts strain growth, BacTiter-Glo, 24 h. 56% of 7,400 active;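 active = inhibition of yeast growth at or above a set limit in either of two repeat tests at 20 µM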;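 also: tim10-1 mutant grown at permissive 25 °C to find synthetic lethal compounds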
Hits are given with their value; . = inactive; / = no result given.

SMILES	tim23-1 inh	UPR XBP1 act	CHOP UPR activ	tim10-1 inh	TIM10 inh	tim10-1 confirm
CCn1c2ccccc2c2cc(CNCCCN3CCOCC3)ccc21	.	.	.	.	.	/
CC1(C)Cc2ccccc2-c2n[nH]c(=S)n21	.	.	.	56.1	.	.
COc1cccc(NC(=S)Nc2cc(C)cc(C)n2)c1	.	.	.	.	.	/
CC(C)(C)c1ccc(/C=C/C(=O)N2CCN(c3ncccn3)CC2)cc1	.	.	.	42.6	.	35.0
O=C1CN(C(=O)c2c(F)cccc2F)C(c2ccc(F)cc2)c2cc(Br)ccc2N1 (stereo not drawn)	.	.	.	41	.	29
CC(CCc1ccccc1)NC(=O)COC(=O)c1ccc(NC(=O)CC#N)cc1 (stereo not drawn)	.	.	.	.	.	/
O=C(c1ccc(-c2nnc(-c3ccccc3)o2)cc1)N1CCCCCC1	.	.	.	45	.	33
O=C(CSc1nnc(NC(=O)C2CC2)s1)NCc1ccc(F)cc1	.	.	.	.	.	/
Cc1ccc(Nc2c(-c3ccco3)nc3nc(C)cc(C)n23)cc1	.	.	.	41	.	.
Cc1ccc(NC(=O)c2ccc(C)cc2)cc1	.	.	.	.	.	/
COc1ccc(N(CC(=O)N2CCC(C(N)=O)CC2)S(=O)(=O)c2ccccc2)cc1	.	.	.	.	.	/
Cc1nc(SCC(=O)N2CCN(c3ccccc3)CC2)c2oc3ccccc3c2n1	.	.	.	47.5	.	42.6
CN(C)CCCN(C(=O)c1ccco1)c1nc2cc3c(cc2s1)OCO3	.	.	.	.	.	/
CCC(=O)NC(c1ccccc1OC)c1ccc2cccnc2c1O (stereo not drawn)	.	.	.	.	.	/
COc1ccc(CN2C(=O)[C@@H]3Cc4c([nH]c5ccccc45)C(C)(C)N3C2=O)cc1	.	.	.	44	.	.
CCOCCN1CCN(C2c3ccccc3CSc3ccccc32)CC1 (stereo not drawn)	.	.	.	.	.	/
C/C(=N\NC(=S)NCCc1ccccc1)c1ccc(Cl)cc1Cl	.	.	.	.	.	/
NC(=O)c1ccc(Oc2ccc3c(c2)CCC3)c([N+](=O)[O-])c1	.	.	.	.	.	/
Cc1ccc(CNC(=O)c2ccc(NC(=O)C3=CSCCO3)cc2)cc1	.	.	.	.	.	/
CCC1(c2ccc(Cl)cc2)NC(=O)N(CC(=O)N2CCN(C(=O)c3ccco3)CC2)C1=O (stereo not drawn)	.	.	.	.	.	/
CC(=O)CCc1oc2ccc(C)cc2c1-c1ccc(C)o1	.	.	.	46.1	.	57.6
CCSc1nnc(NC(=O)c2nc(S(=O)(=O)Cc3ccc(F)cc3)ncc2Cl)s1	.	.	.	.	.	/
CC(C)(C)C(=O)NCCN1C(=O)S/C(=C\c2ccc([N+](=O)[O-])cc2)C1=O	.	.	.	57.5	.	44.4
O=C(COC(=O)c1ccc(Cl)nc1)Nc1ccc(N2CCCCC2)cc1	.	.	.	.	.	/
CCOc1ccc(NC(=O)c2cccc3c2C(=O)N(Cc2cccnc2)C3)cc1	.	.	.	42	.	35
SMILES	tim23-1 inh	UPR XBP1 act	CHOP UPR activ	tim10-1 inh	TIM10 inh	tim10-1 confirm
COc1ccc(OC)c2nc(-c3ccc4c(c3)OCO4)ccc12	.	.	.	41.2	.	34.5
CC(C)C(C(=O)N1CCN(Cc2ccccc2)CC1)c1ccccc1 (stereo not drawn)	.	.	.	50	.	35
Cc1cc(OC(=O)c2cccc(Br)c2)c([N+](=O)[O-])c(=O)[nH]1	.	.	.	46	.	.
O=S(=O)(c1ccc(F)c(F)c1)N1CCN(c2ccccn2)CC1	.	.	.	.	.	/
COc1ccc([N+](=O)[O-])cc1NC(=O)CSCc1cc(C)cc(C)c1	.	.	.	.	.	/
COc1cc(C(=O)NC(=S)Nc2ccccc2N2CCCC2)cc(OC)c1OC	.	.	.	50.6	.	.
O=c1c2c(nc3n1CCCCC3)sc1c(O)c(Br)ccc12	.	.	.	45	.	.
COc1ccc(N2CCC(CNC(=O)Nc3cccc(OC)c3)C2)cc1 (stereo not drawn)	.	.	.	46	.	40
CCCCn1nnnc1SCC(=O)c1cc(Cl)ccc1OC	.	.	.	52.1	.	32.8
CCc1c(C)nc(SCC(=O)CC(=O)OC(C)C)c(C#N)c1C	.	.	.	44	.	.
CCn1c2ccccc2c2c3ncc4cccn4c3ccc21	.	.	.	49	.	30
O=C(CCc1ccccc1)NC(=S)Nc1cccc(C(=O)O)c1	.	.	.	.	.	/
O=C(Nc1ccc(N2CCCC2)c(Cl)c1)c1ccc2c(c1)OCCO2	.	.	.	.	.	/
CC(=O)C[C@H](O)CC(=O)[C@H]1OC(=O)CC/C=C\Cc2ccccc21	.	.	.	.	.	/
FC(F)(F)c1cc(-c2ccccc2)nc(N2CCCCCC2)n1	.	.	.	.	.	/
Cc1ccc(C(=O)Nc2ccc(-c3csc(C)n3)cc2)cc1	.	.	.	.	.	/
COc1ccc(N=C2S/C(=C\c3ccc(OCC(=O)O)cc3)C(=O)N2CCc2c[nH]c3ccccc23)cc1	.	.	.	.	.	/
Cc1ccc(OC(=O)c2ccc([N+](=O)[O-])cc2Cl)cn1	.	.	.	43	.	.
COc1ccc(CN2CCC(C(=O)Nc3ccc(Oc4cccnc4)cc3)CC2)c(C)c1C	.	.	.	.	.	/
C=CCn1c(O)c2ccc(C(=O)N=NC(=O)c3ccc(F)cc3)cc2c1O	.	.	.	.	.	/
C/C=C/c1ccc(OCC(=O)N2CCc3cc(OC)c(OC)cc3C2)c(OC)c1	.	.	.	.	.	/
O=C(NC1CCCCC1)c1ccc2[nH]c(=O)c(=O)[nH]c2c1	.	.	.	.	.	/
O=C(NCc1ccc(F)cc1)c1ccc(N2CCc3ccccc32)c([N+](=O)[O-])c1	.	.	.	42	.	.
Cc1cc(OCC(=O)Nc2sc3c(c2C#N)CC(C)(C)NC3(C)C)c(C(C)C)cc1Cl	.	.	.	47	.	.
[O-][n+]1cccc2c(Br)cc(Br)c(O)c21	.	.	.	49	.	.
O=[N+]([O-])c1cc(NCCO)c(N2CCCCCC2)c2nonc12	.	.	.	.	.	/
CC(C)Oc1ccccc1/C=N/NC(=O)c1ccc(F)cc1	.	.	.	.	.	/
CN(CC(=O)O/N=C(\N)c1ccccn1)S(=O)(=O)c1cc(Cl)ccc1Cl	.	.	.	43	.	41
O=C1C2C3C=CC(C3)C2C(=O)N1CCN1CCN(S(=O)(=O)c2ccc3ccccc3c2)CC1 (stereo not drawn)	.	.	.	.	.	/

Compound activity (PubChem BioAssay)
